Values after ≈ are worked out from the molar mass of the structure shown.
Columns and labels:
[1] = system: Mycobacterium tuberculosis; test: Antimycobacterial activity against Mycobacterium tuberculosis CNCTC My 331/88 after 14 days by microdilution method; format: functional; conditions: CNCTC My 331/88, 336 h
Summary of the method: (§1)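 MIC determined by a dilution micromethod. Strains came from the Czech National Collection of Type Cultures, Prague. Compounds were added to the medium as DMSO solutions. Each inoculum was also plated in parallel on Löwenstein–Jensen medium to check its sterility and growth. The M. avium strain is identical with ATCC 25291 and resistant to INH.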

[2] = system: Mycobacterium tuberculosis; test: Antimycobacterial activity against Mycobacterium tuberculosis CNCTC My 331/88 after 21 days by microdilution method; format: functional; conditions: CNCTC My 331/88, 504 h; summary of the method: as §1
[3] = system: Mycobacterium avium; test: Antimycobacterial activity against Mycobacterium avium CNCTC My 330/88 after 14 days by microdilution method; format: functional; conditions: CNCTC My 330/88, 336 h; summary of the method: as §1
[4] = system: Mycobacterium avium; test: Antimycobacterial activity against Mycobacterium avium CNCTC My 330/88 after 21 days by microdilution method; format: functional; conditions: CNCTC My 330/88, 504 h; summary of the method: as §1
[5] = system: Mycobacterium kansasii; test: Antimycobacterial activity against Mycobacterium kansasii CNCTC My 235/80 after 14 days by microdilution method; format: functional; conditions: CNCTC My 235/80, 336 h
Summary of the method: (§2)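 Dilution micromethod for MIC; compounds added to medium as DMSO solutions. Each strain also inoculated onto Löwenstein–Jensen medium to control inoculum sterility and growth. Strain 6509/96 is a clinical isolate; CNCTC strains from the Czech national type culture collection.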

[6] = system: Mycobacterium kansasii; test: Antimycobacterial activity against Mycobacterium kansasii CNCTC My 235/80 after 21 days by microdilution method; format: functional; conditions: CNCTC My 235/80, 504 h; summary of the method: as §2
[7] = system: Mycobacterium kansasii; test: Antimycobacterial activity against Mycobacterium kansasii 6509/96 after 14 days by microdilution method; format: functional; conditions: 6509/96, 336 h; summary of the method: as §2
[8] = system: Mycobacterium kansasii; test: Antimycobacterial activity against Mycobacterium kansasii 6509/96 after 21 days by microdilution method; format: functional; conditions: 6509/96, 504 h; summary of the method: as §2
[9] = system: HeLa; test: Cytotoxicity against human HeLa cells after 72 hrs by using methylene blue staining; format: functional, cell-based
Summary of the method: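 HeLa cells in RPMI 1640 with supplements, preincubated 48 h without compound. Compound dilutions were then applied to subconfluent monolayers for 72 h at 37 °C, 5% CO2. Cells were glutaraldehyde-fixed, stained with 0.05% methylene blue, eluted with 0.33 N HCl and read at OD 660 nm. CC50 taken at 50% intersection versus negative control.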

[10] = system: K562; test: Antiproliferative activity against human K562 cells after 72 hrs by celltiter-blue assay; format: functional, cell-based
Summary of the method: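 K-562 grown in RPMI 1640 with ultraglutamine, gentamicin, 10% heat-inactivated FBS at 37 °C; about 10,000 cells/well. Compounds dissolved in DMSO and diluted in DMEM, incubated 72 h at 37 °C, 5% CO2. Viability read by CellTiter-Blue resazurin reduction. GI50 taken where the dose-response curve crosses 50% of untreated control.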

[11] = system: HUVEC; test: Antiproliferative activity against HUVEC after 72 hrs by using methylene blue staining; format: cell-based; conditions: human
Summary of the method: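 HUVEC in culture medium with ultraglutamine, gentamicin, 10% heat-inactivated FBS, 37 °C. Harvested in log phase by trypsinization; about 10,000 cells/well. Compounds in DMSO, diluted in DMEM, incubated 72 h at 37 °C, 5% CO2. Cells then glutaraldehyde-fixed, stained with 0.05% methylene blue for 15 min, eluted with 0.33 N HCl, OD 660 nm. GI50 taken at 50% intersection versus untreated control.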

With `CO[C@H]1/C=C/O[C@@]2(C)Oc3c(C)c(O)c4c(O)c(c(/C=N/N5CCN(C)CC5)c(O)c4c3C2=O)NC(=O)/C(C)=C\C=C\[C@H](C)[C@H](O)[C@@H](C)[C@@H](O)[C@@H](C)[C@H](OC(C)=O)[C@@H]1C` [RIFAMPIN] the MIC [1] was 0.25 µM (≈ 0.206 µg/mL), the MIC [2] was 0.5 µM (≈ 0.411 µg/mL) and the MIC [3] was 16 µM (≈ 13.2 µg/mL). For the same compound, the MIC [4] was 65 µM (≈ 53.5 µg/mL), the MIC [5] was 0.25 µM (≈ 0.206 µg/mL) and the MIC [6] was 0.25 µM (≈ 0.206 µg/mL). It also gave an MIC [7] of 0.125 µM (≈ 0.103 µg/mL) and an MIC [8] of 0.25 µM (≈ 0.206 µg/mL).

With `O=c1oc2ccc(Br)cc2c(=O)n1Cc1ccccc1` the MIC [1] was 62.5 µM (≈ 20.8 µg/mL), the MIC [2] was 62.5 µM (≈ 20.8 µg/mL) and the MIC [3] was 62.5 µM (≈ 20.8 µg/mL). For the same compound, the MIC [4] was 62.5 µM (≈ 20.8 µg/mL), the MIC [5] was 62.5 µM (≈ 20.8 µg/mL) and the MIC [6] was 125 µM (≈ 41.5 µg/mL). The MIC [7] was 62.5 µM (≈ 20.8 µg/mL), the MIC [8] was 125 µM (≈ 41.5 µg/mL) and the Activity [9] was “Toxic”. The Activity [10] was “Toxic” and the Activity [11] was “Toxic”.

For `O=c1oc2ccc(Br)cc2c(=S)n1Cc1ccc(Cl)c(Cl)c1`, the MIC [1] was 2 µM (≈ 0.834 µg/mL), the MIC [2] was 4 µM (≈ 1.67 µg/mL) and the MIC [3] was 8 µM (≈ 3.34 µg/mL). It also gave an MIC [4] of 8 µM (≈ 3.34 µg/mL), an MIC [5] of 16 µM (≈ 6.67 µg/mL) and an MIC [6] of 16 µM (≈ 6.67 µg/mL). For the same compound, the MIC [7] was 16 µM (≈ 6.67 µg/mL), the MIC [8] was 16 µM (≈ 6.67 µg/mL) and the Activity [9] was “Toxic”. For the same compound, the Activity [10] was “Toxic” and the Activity [11] was “Toxic”.

Work on `O=c1oc2ccc(Cl)cc2c(=S)n1Cc1ccc(Cl)c(Cl)c1` yielded an MIC [1] of 32 µM (≈ 11.9 µg/mL), an MIC [2] of 32 µM (≈ 11.9 µg/mL) and an MIC [3] of 62.5 µM (≈ 23.3 µg/mL). It also gave an MIC [4] of 62.5 µM (≈ 23.3 µg/mL), an MIC [5] of 62.5 µM (≈ 23.3 µg/mL) and an MIC [6] of 62.5 µM (≈ 23.3 µg/mL). The MIC [7] was 62.5 µM (≈ 23.3 µg/mL), the MIC [8] was 62.5 µM (≈ 23.3 µg/mL) and the Activity [9] was “Toxic”. For the same compound, the Activity [10] was “Toxic” and the Activity [11] was “Toxic”.

For `Cc1ccc2oc(=O)n(Cc3ccccc3)c(=S)c2c1`, the MIC [1] was 1 µM (≈ 0.283 µg/mL), the MIC [2] was 1 µM (≈ 0.283 µg/mL) and the MIC [3] was 2 µM (≈ 0.567 µg/mL). For the same compound, the MIC [4] was 2 µM (≈ 0.567 µg/mL), the MIC [5] was 1 µM (≈ 0.283 µg/mL) and the MIC [6] was 2 µM (≈ 0.567 µg/mL). For the same compound, the MIC [7] was 1 µM (≈ 0.283 µg/mL), the MIC [8] was 2 µM (≈ 0.567 µg/mL) and the Activity [9] was “Toxic”. The Activity [10] was “Toxic” and the Activity [11] was “Toxic”.

`O=c1oc2c(Cl)cc(Cl)cc2c(=S)n1Cc1ccc(Cl)c(Cl)c1` gave an MIC [1] of 2 µM (≈ 0.814 µg/mL), an MIC [2] of 2 µM (≈ 0.814 µg/mL) and an MIC [3] of 4 µM (≈ 1.63 µg/mL). The MIC [4] was 4 µM (≈ 1.63 µg/mL), the MIC [5] was 16 µM (≈ 6.51 µg/mL) and the MIC [6] was 16 µM (≈ 6.51 µg/mL). The MIC [7] was 16 µM (≈ 6.51 µg/mL), the MIC [8] was 16 µM (≈ 6.51 µg/mL) and the Activity [9] was “Toxic”. The Activity [10] was “Toxic” and the Activity [11] was “Toxic”.

Compound `O=c1oc2ccc(Cl)cc2c(=O)n1Cc1ccccc1` has an MIC [1] of 62.5 µM (≈ 18 µg/mL), an MIC [2] of 125 µM (≈ 36 µg/mL) and an MIC [3] of 32 µM (≈ 9.21 µg/mL). The MIC [4] was 62.5 µM (≈ 18 µg/mL), the MIC [5] was 32 µM (≈ 9.21 µg/mL) and the MIC [6] was 62.5 µM (≈ 18 µg/mL). For the same compound, the MIC [7] was 125 µM (≈ 36 µg/mL), the MIC [8] was 125 µM (≈ 36 µg/mL) and the Activity [9] was “Toxic”. For the same compound, the Activity [10] was “Toxic” and the Activity [11] was “Toxic”.

`S=c1oc2ccc(Cl)cc2c(=S)n1Cc1ccc(Cl)c(Cl)c1` was tested, and the MIC [1] was 4 µM (≈ 1.55 µg/mL), the MIC [2] was 8 µM (≈ 3.11 µg/mL) and the MIC [3] was 16 µM (≈ 6.22 µg/mL). For the same compound, the MIC [4] was 32 µM (≈ 12.4 µg/mL), the MIC [5] was 32 µM (≈ 12.4 µg/mL) and the MIC [6] was 32 µM (≈ 12.4 µg/mL). The MIC [7] was 32 µM (≈ 12.4 µg/mL) and the MIC [8] was 32 µM (≈ 12.4 µg/mL).

`O=c1oc2ccc(Br)cc2c(=S)n1Cc1ccccc1` showed an MIC [1] of 1 µM (≈ 0.348 µg/mL), an MIC [2] of 2 µM (≈ 0.696 µg/mL) and an MIC [3] of 8 µM (≈ 2.79 µg/mL). It also gave an MIC [4] of 8 µM (≈ 2.79 µg/mL), an MIC [5] of 8 µM (≈ 2.79 µg/mL) and an MIC [6] of 8 µM (≈ 2.79 µg/mL). For the same compound, the MIC [7] was 4 µM (≈ 1.39 µg/mL), the MIC [8] was 8 µM (≈ 2.79 µg/mL) and the Activity [9] was “Toxic”. For the same compound, the Activity [10] was “Toxic” and the Activity [11] was “Toxic”.

For `O=c1oc2c(Cl)cc(Cl)cc2c(=O)n1Cc1ccc(Cl)c(Cl)c1`, the MIC [1] was 62.5 µM (≈ 24.4 µg/mL), the MIC [2] was 125 µM (≈ 48.9 µg/mL) and the MIC [3] was 125 µM (≈ 48.9 µg/mL). For the same compound, the MIC [4] was 125 µM (≈ 48.9 µg/mL), the MIC [5] was 125 µM (≈ 48.9 µg/mL) and the MIC [6] was 125 µM (≈ 48.9 µg/mL). For the same compound, the MIC [7] was 125 µM (≈ 48.9 µg/mL), the MIC [8] was 125 µM (≈ 48.9 µg/mL) and the Activity [9] was “Toxic”. The Activity [10] was “Toxic” and the Activity [11] was “Toxic”.

Work on `O=c1oc2ccccc2c(=S)n1Cc1ccccc1` yielded an MIC [1] of 1 µM (≈ 0.269 µg/mL), an MIC [2] of 2 µM (≈ 0.539 µg/mL) and an MIC [3] of 8 µM (≈ 2.15 µg/mL). The MIC [4] was 8 µM (≈ 2.15 µg/mL), the MIC [5] was 4 µM (≈ 1.08 µg/mL) and the MIC [6] was 8 µM (≈ 2.15 µg/mL). For the same compound, the MIC [7] was 4 µM (≈ 1.08 µg/mL), the MIC [8] was 8 µM (≈ 2.15 µg/mL) and the Activity [9] was “Toxic”. For the same compound, the Activity [10] was “Toxic” and the Activity [11] was “Toxic”.

`O=c1oc2ccccc2c(=O)n1Cc1ccccc1` showed an MIC [1] of 32 µM (≈ 8.1 µg/mL), an MIC [2] of 32 µM (≈ 8.1 µg/mL) and an MIC [3] of 32 µM (≈ 8.1 µg/mL). For the same compound, the MIC [4] was 62.5 µM (≈ 15.8 µg/mL), the MIC [5] was 62.5 µM (≈ 15.8 µg/mL) and the MIC [6] was 62.5 µM (≈ 15.8 µg/mL). For the same compound, the MIC [7] was 62.5 µM (≈ 15.8 µg/mL), the MIC [8] was 62.5 µM (≈ 15.8 µg/mL) and the Activity [9] was “Toxic”. The Activity [10] was “Toxic” and the Activity [11] was “Toxic”.

Compound `S=c1oc2c(Cl)cc(Cl)cc2c(=S)n1Cc1ccc(Cl)c(Cl)c1` has an MIC [1] of 32 µM (≈ 13.5 µg/mL), an MIC [2] of 32 µM (≈ 13.5 µg/mL) and an MIC [3] of 62.5 µM (≈ 26.4 µg/mL). For the same compound, the MIC [4] was 62.5 µM (≈ 26.4 µg/mL), the MIC [5] was 62.5 µM (≈ 26.4 µg/mL) and the MIC [6] was 62.5 µM (≈ 26.4 µg/mL). The MIC [7] was 62.5 µM (≈ 26.4 µg/mL) and the MIC [8] was 62.5 µM (≈ 26.4 µg/mL).
